# Assay results taken from ChEMBL document CHEMBL4613247, “Antioxidant Activity of Compounds Isolated from Elaeagnus umbellata Promotes Human Gingival Fibroblast Well-Being” (J Nat Prod, 2020).
# Activity calls are given as the source filed them. The rule behind the calls is not given here.
# Key:
# [1] = tested on: Fibroblast; assay: Growth inhibition of human Gingival fibroblast at 5 uM after 72 hrs by MTS assay; format: cell-based
# Outline: (§1)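 hGF (passage 4–7) seeded at 1500 cells/well. After 24 h, starved 6 h in noncomplete medium, then treated 72 h (5 nM–50 μM range, 0.5% DMSO final) with or without H2O2 (200 μM). Read by MTS absorbance at 490 nm as % proliferation vs control (100%). Mean ± SD, three replicates, two independent experiments.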
# [2] = tested on: Fibroblast; assay: Protective activity against H202-induced cell death in human Gingival fibroblast assessed as cell proliferation after 72 hrs by MTS assay (reference value: 50.9 +/- 4%); format: functional; outline: as §1
# [3] = tested on: Fibroblast; assay: Antioxidant activity in human Gingival fibroblast assessed as reduction in H202-induced intracellular ROS level by measuring ROS production at […] after 72 hrs by H2DCFDA staining based fluorescence method (reference value: 181.9 +/- 7.4%); format: functional; design: scale not given: the % may be the effect or the level left
# Outline: (§2)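 hGF seeded 5000 cells/well, treated 72 h with or without H2O2 (200 μM); then 30 min in PBS-glucose with 50 μM DCFH2-DA. DCF fluorescence read at 485/520 nm. Cells then fixed, crystal-violet stained and SDS-solubilized, with absorbance at 595 nm. Fluorescence normalized to A595 and expressed as % of control. Mean ± SD, three replicates, two independent experiments.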
# [4] = tested on: Fibroblast; assay: Protection against H202-induced cell cycle blockade in human Gingival fibroblast assessed as accumulation at G0/G1 phase after 72 hrs by flow cytometry (reference value: 42.2%); format: functional
# Outline: (§3)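 hGF seeded at 80 000 cells/well and treated in complete medium 72 h (1–5 μM) with or without H2O2 (200 μM). Percentage of cells in G0/G1, S and G2/M measured on a Muse cell analyzer with a cell cycle kit. Mean ± SD, two replicates, two independent experiments.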
# [5] = tested on: Fibroblast; assay: Protection against H202-induced cell cycle blockade in human Gingival fibroblast assessed as accumulation at S phase after 72 hrs by flow cytometry (reference value: 11.6%); format: functional; outline: as §3
# [6] = tested on: Fibroblast; assay: Protection against H202-induced cell cycle blockade in human Gingival fibroblast assessed as accumulation at G2/M phase after 72 hrs by flow cytometry (reference value: 39.3%); format: functional; outline: as §3
# [7] = tested on: Fibroblast; assay: Induction of cell proliferation in human Gingival fibroblast at 0.5 to 10 uM after 72 hrs by MTS assay; format: functional, cell-based
# Outline: (§4)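 Gingival fibroblasts seeded at 1500 cells/well, then starved 6 h in noncomplete medium after 24 h. Exposed for 72 h to 5 nM–50 μM (DMSO 0.5% final), with or without H2O2 200 μM. MTS absorbance read at 490 nm and expressed as % proliferation vs control set to 100%. Mean ± SD of three replicates from two experiments.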
# [8] = tested on: Fibroblast; assay: Growth inhibition of human Gingival fibroblast at 50 uM after 72 hrs by MTS assay; format: cell-based; outline: as §4
# [9] = tested on: Fibroblast; assay: Antioxidant activity in human Gingival fibroblast assessed as reduction in intracellular ROS level at 1 uM after 72 hrs by H2DCFDA staining based fluorescence method; format: functional, cell-based
# Outline: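 hGF (passage 4–7) seeded 5000 cells/well, treated 72 h in complete medium with or without H2O2 200 μM. Then loaded with 50 μM DCFH2-DA in PBS-glucose for 30 min. DCF fluorescence read at ex 485/em 520 nm and normalized to crystal violet absorbance at 595 nm. Expressed as % of control; three replicates, two independent experiments.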
# [10] = tested on: Fibroblast; assay: Induction of cell proliferation in human Gingival fibroblast at 1 uM after 72 hrs by MTS assay; format: functional; outline: as §1
# [11] = tested on: Fibroblast; assay: Antioxidant activity in human Gingival fibroblast assessed as reduction in H202-induced intracellular ROS level by measuring ROS production at 1 to 5 uM after 72 hrs by H2DCFDA staining based fluorescence method (reference value: 181.9 +/- 7.4%); format: functional; design: scale not given: the % may be the effect or the level left; outline: as §2
# [12] = Induction of cell death in human Gingival fibroblast assessed as live cell at 1 uM after 72 hrs by flow cytometry (reference value: 97%); format: cell-based; settings: gingival fibroblasts, read-out: Activity
# [13] = tested on: Fibroblast; assay: Induction of cell death in human Gingival fibroblast assessed as dead cell at 1 uM after 72 hrs by flow cytometry (reference value: 3%); format: cell-based
# [14] = tested on: Fibroblast; assay: Protection against H202-induced cell death in human Gingival fibroblast assessed as live cell at 1 to 5 uM after 72 hrs by flow cytometry (reference value: 85.1%); format: functional
# [15] = tested on: Fibroblast; assay: Protection against H202-induced cell death in human Gingival fibroblast assessed as dead cell at 1 to 5 uM after 72 hrs by flow cytometry (reference value: 14.9%); format: functional
# [16] = tested on: Fibroblast; assay: Induction of cell cycle arrest in human Gingival fibroblast assessed as accumulation at G0/G1 phase at 1 uM incubated for 72 hrs by flow cytometry (reference value: 76.3%); format: cell-based; outline: as §3
# [17] = tested on: Fibroblast; assay: Induction of cell cycle arrest in human Gingival fibroblast assessed as accumulation at S phase at 1 uM incubated for 72 hrs by flow cytometry (reference value: 5%); format: cell-based; outline: as §3
# [18] = tested on: Fibroblast; assay: Induction of cell cycle arrest in human Gingival fibroblast assessed as accumulation at G2/M phase at 1 uM incubated for 72 hrs by flow cytometry (reference value: 14.9%); format: cell-based; outline: as §3
# [19] = tested on: Fibroblast; assay: Protection against H202-induced cell cycle blockade in human Gingival fibroblast assessed as accumulation at G0/G1 phase at 1 to 5 uM after 72 hrs by flow cytometry (reference value: 42.2%); format: functional; outline: as §3
# [20] = tested on: Fibroblast; assay: Protection against H202-induced cell cycle blockade in human Gingival fibroblast assessed as accumulation at S phase at 1 to 5 uM after 72 hrs by flow cytometry (reference value: 11.6%); format: functional; outline: as §3
# [21] = tested on: Fibroblast; assay: Protection against H202-induced cell cycle blockade in human Gingival fibroblast assessed as accumulation at G2/M phase at 1 to 5 uM after 72 hrs by flow cytometry (reference value: 39.3%); format: functional; outline: as §3
# [22] = tested on: Fibroblast; assay: Effect on p53 mRNA expression in human Gingival fibroblast at 1 uM after 72 hrs by RT-PCR method; format: ADME, cell-based
# Outline: (§5)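 hGF (3500 cells/cm2) in complete medium, treated 72 h with or without H2O2 (200 μM). Real-time RT-PCR of total RNA for p53, p21 and p16INK4A. Levels normalized to β-actin and relative expression taken from Ct. Fold change vs control set to 1. Mean ± SD, two independent experiments in duplicate.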
# [23] = tested on: Fibroblast; assay: Effect on p21 mRNA expression in human Gingival fibroblast at 1 uM after 72 hrs by RT-PCR method; format: ADME, cell-based; outline: as §5
# [24] = tested on: Fibroblast; assay: Effect on p16Ink4a mRNA expression in human Gingival fibroblast at 1 uM after 72 hrs by RT-PCR method; format: ADME, cell-based; outline: as §5
# [25] = tested on: Fibroblast; assay: Protection against H202-induced oxidative stress in human Gingival fibroblast assessed as reduction in p53 expression at 1 to 5 uM after 72 hrs by RT-PCR analysis; format: functional, cell-based; outline: as §5
# [26] = tested on: Fibroblast; assay: Protection against H202-induced oxidative stress in human Gingival fibroblast assessed as reduction in p21 expression at 1 to 5 uM after 72 hrs by RT-PCR analysis; format: functional, cell-based; outline: as §5
# [27] = tested on: Fibroblast; assay: Protection against H202-induced oxidative stress in human Gingival fibroblast assessed as reduction in p16Ink4a expression at 1 to 5 uM after 72 hrs by RT-PCR analysis; format: functional, cell-based; outline: as §5
# [28] = tested on: Fibroblast; assay: Downregulation of LPS-induced IL-6 expression in human Gingival fibroblast at 1 to 5 uM after 72 hrs by RT-PCR analysis; format: functional, cell-based
# Outline: (§6)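 hGF (3500 cells/cm2) in complete medium, 1–5 μM for 72 h with or without LPS (1 μg/mL). Total RNA extracted, then real-time RT-PCR. mRNA normalized to β-actin and relative expression calculated from Ct. Specificity checked by melting curve and gel. Fold change vs control set to 1. Mean ± SD of two independent experiments in duplicate.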
# [29] = tested on: Fibroblast; assay: Downregulation of LPS-induced IL-8 expression in human Gingival fibroblast at 1 to 5 uM after 72 hrs by RT-PCR analysis; format: functional, cell-based; outline: as §6
# [30] = tested on: Fibroblast; assay: Upregulation of IL-10 expression in LPS-stimulated human Gingival fibroblast at 1 to 5 uM after 72 hrs by RT-PCR analysis; format: functional, cell-based; outline: as §6
smiles,measurement,setting,value
O=c1c(O[C@@H]2O[C@H](CO)[C@H](O)[C@H](O)[C@H]2O[C@@H]2O[C@H](CO)[C@@H](O)[C@H](O)[C@H]2O)c(-c2ccc(O)cc2)oc2cc(O)cc(O)c12,growth inhibition (GI),[1],Toxic
CC(=O)N[C@@H](CS)C(=O)O [ACETYLCYSTEINE],Activity,[2],74.1%
same,Activity,[3],109.7%
same,Activity,[4],72.7%
same,Activity,[5],6.4%
same,Activity,[6],18.5%
O=c1c(O)c(-c2ccc(O)c(O)c2)oc2cc(O)cc(O)c12 [QUERCETIN],Activity,[7],inactive
same,growth inhibition (GI),[8],Toxic
same,Activity,[9],Active
C[C@@H]1O[C@@H](Oc2cc(O)c3c(=O)c(O[C@@H]4O[C@H](CO)[C@H](O)[C@H](O)[C@H]4O[C@@H]4O[C@H](CO)[C@@H](O)[C@H](O)[C@H]4O)c(-c4ccc(O)c(O)c4)oc3c2)[C@H](O)[C@H](O)[C@H]1O,growth inhibition (GI),[1],Toxic
C[C@@H]1O[C@@H](Oc2cc(O)c3c(=O)c(O[C@@H]4O[C@H](CO)[C@H](O)[C@H](O)[C@H]4O[C@@H]4O[C@H](CO)[C@@H](O)[C@H](O)[C@H]4O)c(-c4ccc(O)cc4)oc3c2)[C@H](O)[C@H](O)[C@H]1O,Activity,[10],125.6%
same,Activity,[2],68.8%
same,Activity,[9],Active
same,Activity,[11],124.2%
same,"viability at 72 h, 1 µM",[12],93.3%
same,Activity,[13],6.7%
same,Activity,[14],90%
same,Activity,[15],10%
same,Activity,[16],81.5%
same,Activity,[17],4.8%
same,Activity,[18],10.5%
same,Activity,[19],69.8%
same,Activity,[20],13%
same,Activity,[21],14.2%
same,Activity,[22],Non-Toxic
same,Activity,[23],Non-Toxic
same,Activity,[24],Toxic
same,Activity,[25],Active
same,Activity,[26],Active
same,Activity,[27],Active
same,Activity,[28],Active
same,Activity,[29],Active
same,Activity,[30],Active
O=c1c(O)c(-c2ccc(O)cc2)oc2cc(O)cc(O)c12 [KAEMPFEROL],Activity,[7],inactive
same,growth inhibition (GI),[8],Toxic
